Measurements published in ChEMBL document CHEMBL3124904, “Second-generation derivatives of the eukaryotic translation initiation inhibitor pateamine A targeting eIF4A as potential anticancer agents” (Bioorg Med Chem, 2014).
Calls of active or inactive are those of the source. No cut-off for these calls is given here.

Assays:
[1] = Antiproliferative activity against human Jurkat T cells assessed as DNA synthesis level after 24 hrs by thymidine incorporation assay; assay type: functional, cell-based
How it was run: (§1)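 Cells kept at 37 °C, 5% CO2 with penicillin-streptomycin and 10% FBS. Adherent lines seeded at 2000 cells/well and left to recover overnight; Jurkat seeded at 5000 cells/well with no recovery period. Compound added in DMSO (0.1% final, vehicle-only control) at 0.001–100 nM over 10 wells. DNA synthesis read out after 24 h. Mean IC50 from at least 3 independent assays.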

[2] = tested on: Jurkat; assay: Immunosuppressive activity in human Jurkat T cells assessed as inhibition of IL-2 transcription; assay type: functional, cell-based
[3] = tested on: RKO; assay: Antiproliferative activity against human RKO cells assessed as DNA synthesis level after 24 hrs by thymidine incorporation assay; assay type: functional, cell-based; how it was run: as §1
[4] = Antiproliferative activity against BAEC assessed as DNA synthesis level after 24 hrs by thymidine incorporation assay; details: Bos taurus; how it was run: as §1
[5] = tested on: HeLa; assay: Antiproliferative activity against human HeLa cells assessed as DNA synthesis level after 24 hrs by thymidine incorporation assay; assay type: functional, cell-based; how it was run: as §1
[6] = tested on: HaCaT; assay: Antiproliferative activity against human HaCaT cells assessed as DNA synthesis level after 24 hrs by thymidine incorporation assay; assay type: functional, cell-based; how it was run: as §1
[7] = Binding affinity to eIF4A1/2 in rabbit reticulocyte lysate assessed as inhibition of cap-dependent translation after 1.5 hrs by dual luciferase reporter gene assay; set-up: species or system Oryctolagus cuniculus
How it was run: (§2)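 Capped bicistronic reporter mRNA: cap-dependent firefly luciferase first cistron, HCV IRES-driven Renilla second cistron. Transcribed in vitro with SP6 from the BamHI-linearised plasmid. 200 ng RNA translated in rabbit reticulocyte lysate with 70 mM KCl, 2 mM DTT, RNasin and compound in DMSO (5% v/v final), 30 °C for 1.5 h. Dual luciferase readout. Duplicates, 4 independent assays, mean IC50 by curve fit.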

[8] = Antiproliferative activity against human Jurkat T cells after 72 hrs by MTT assay; assay type: functional, cell-based
How it was run: (§3)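 HeLa and SK-MEL2 grown in DMEM, Jurkat in RPMI 1640, each with 10% FBS and penicillin-streptomycin, at 37 °C and 5% CO2. Adherent cells seeded at 2000/well and left to recover overnight; Jurkat seeded at 5000/well with no recovery. Compound added in DMSO (0.1% final), then 72 h incubation and MTT readout.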

[9] = organism: Oryctolagus cuniculus; assay: Inhibition of cap-independent HCV-IRES-induced translation in rabbit reticulocyte lysate at 500 nM after 1.5 hrs by luciferase reporter gene assay; assay type: functional; how it was run: as §2
[10] = tested on: HeLa; assay: Antiproliferative activity against human HeLa cells after 72 hrs by MTT assay; assay type: functional, cell-based; how it was run: as §3
[11] = tested on: SK-MEL-2; assay: Antiproliferative activity against human SK-MEL-2 cells after 72 hrs by MTT assay in presence of 10% FBS; assay type: functional, cell-based; details: SK-MEL-2, 72 h; how it was run: as §3
[12] = tested on: HeLa; assay: Antiproliferative activity against human HeLa cells up to 500 nM after 72 hrs by MTT assay; assay type: functional, cell-based; how it was run: as §3
[13] = tested on: SK-MEL-2; assay: Antiproliferative activity against human SK-MEL-2 cells up to 10^4 nM after 72 hrs by MTT assay in presence of 10% FBS; assay type: functional, cell-based; how it was run: as §3
[14] = organism: Oryctolagus cuniculus; assay: Binding affinity to eIF4A1/2 in rabbit reticulocyte lysate assessed as inhibition of cap-dependent translation up to 500 nM after 1.5 hrs by dual luciferase reporter gene assay; how it was run: as §2
[15] = organism: Oryctolagus cuniculus; assay: Binding affinity to eIF4A1/2 in rabbit reticulocyte lysate assessed as cap-dependent translation at 500 nM after 1.5 hrs by dual luciferase reporter gene assay relative to control
How it was run: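 Rabbit reticulocyte lysate translating the cap-dependent/HCV IRES dual-luciferase mRNA, with compound at 500 nM in DMSO (5% v/v final), 30 °C for 1.5 h. Cap-dependent luciferase expressed as % translation relative to DMSO control.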

[16] = tested on: Jurkat; assay: Antiproliferative activity against human Jurkat T cells up to 10^4 nM after 72 hrs by MTT assay; assay type: functional, cell-based; how it was run: as §3

SMILES | IC50 [8] [nM] | inhibition [9] | IC50 [11] [nM] | Activity [12] | Activity [13] | inhibition [14] | Activity [16] | further results
CC(/C=C/C(C)=C/[C@@H]1Cc2nc(cs2)[C@@H](C)C[C@@H](N)CC(=O)O[C@@H](C)C/C(C)=C/C=C\C(=O)O1)=C\CN(C)C [PATEAMINE A] | – | – | – | – | – | – | – | IC50 [1]: 0.6 nM; IC50 [2]: 4 nM; IC50 [3]: 0.38 nM; IC50 [4]: 0.5 nM; IC50 [5]: 0.72 nM; IC50 [6]: 0.42 nM
CC(/C=C/C=C/CO)=C\[C@@H]1Cc2nc(cs2)CCCCC(=O)O[C@@H](C)C/C(C)=C/C=C\C(=O)O1 | > 10000 | inactive | > 5000 | – | – | – | – | IC50 [7]: > 500 nM; IC50 [10]: > 5000 nM
COCCC/C=C/C(C)=C/[C@@H]1Cc2nc(cs2)CCCCC(=O)O[C@@H](C)C/C(C)=C/C#CC(=O)O1 | > 10000 | inactive | – | inactive | inactive | – | – | –
CC(Br)=C[C@@H]1Cc2nc(cs2)CCCCC(=O)O[C@@H](C)C/C(C)=C/C=C\C(=O)O1 | > 10000 | inactive | > 10000 | inactive | – | inactive | – | –
CC(/C=C/C(C)=C/[C@@H]1Cc2nc(cs2)CCCCC(=O)O[C@@H](C)C/C(C)=C/C=C/C(=O)O1)=C\CN(C)C | > 10000 | inactive | 950 | – | – | – | – | IC50 [7]: > 500 nM; IC50 [10]: 860 nM; Activity [15]: 80%
CC(/C=C/CCCO)=C\[C@@H]1Cc2nc(cs2)CCCCC(=O)O[C@@H](C)C/C(C)=C/C#CC(=O)O1 | – | inactive | – | inactive | inactive | – | inactive | –
CC(/C=C/C(C)=C/[C@@H]1Cc2nc(cs2)CCCCC(=O)O[C@@H](C)C/C(C)=C/C#CC(=O)O1)=C\CN(C)C | – | inactive | – | inactive | inactive | inactive | inactive | –
CC(/C=C/CCCO)=C\[C@@H]1Cc2nc(cs2)CCCCC(=O)O[C@@H](C)C/C(C)=C/C=C\C(=O)O1 | > 5000 | inactive | > 5000 | inactive | – | inactive | – | –
CC(/C=C/C=C/CO)=C\[C@@H]1Cc2nc(cs2)CCCCC(=O)O[C@@H](C)C/C(C)=C/C#CC(=O)O1 | – | inactive | – | inactive | inactive | – | inactive | –
CC(/C=C/C(C)=C/[C@@H]1Cc2nc(cs2)[C@@H](C)C[C@@H](NC(=O)C(F)(F)F)CC(=O)O[C@@H](C)C/C(C)=C/C=C\C(=O)O1)=C\CN(C)C | – | – | – | – | – | – | – | IC50 [2]: 300 nM; IC50 [3]: > 100 nM; IC50 [5]: > 100 nM; IC50 [6]: > 100 nM
CC(/C=C/CCCO)=C\[C@@H]1Cc2nc(cs2)[C@@H](C)C[C@@H](NC(=O)OC(C)(C)C)CC(=O)O[C@@H](C)C/C(C)=C/C=C\C(=O)O1 | – | – | – | – | – | – | – | IC50 [2]: > 1000 nM
COC/C=C/C=C/C(C)=C/[C@@H]1Cc2nc(cs2)CCCCC(=O)O[C@@H](C)C/C(C)=C/C=C\C(=O)O1 | – | inactive | > 5000 | inactive | – | inactive | inactive | –
